# Molecular target: hERG (KCNH2) (Homo sapiens, UniProt Q12809)
# Assay: Inhibition of human ERG at 1 uM
# Outline: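 hERG potassium current measured with compound at 1 μM.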
# Sequence of hERG (KCNH2) (Q12809 whole entry): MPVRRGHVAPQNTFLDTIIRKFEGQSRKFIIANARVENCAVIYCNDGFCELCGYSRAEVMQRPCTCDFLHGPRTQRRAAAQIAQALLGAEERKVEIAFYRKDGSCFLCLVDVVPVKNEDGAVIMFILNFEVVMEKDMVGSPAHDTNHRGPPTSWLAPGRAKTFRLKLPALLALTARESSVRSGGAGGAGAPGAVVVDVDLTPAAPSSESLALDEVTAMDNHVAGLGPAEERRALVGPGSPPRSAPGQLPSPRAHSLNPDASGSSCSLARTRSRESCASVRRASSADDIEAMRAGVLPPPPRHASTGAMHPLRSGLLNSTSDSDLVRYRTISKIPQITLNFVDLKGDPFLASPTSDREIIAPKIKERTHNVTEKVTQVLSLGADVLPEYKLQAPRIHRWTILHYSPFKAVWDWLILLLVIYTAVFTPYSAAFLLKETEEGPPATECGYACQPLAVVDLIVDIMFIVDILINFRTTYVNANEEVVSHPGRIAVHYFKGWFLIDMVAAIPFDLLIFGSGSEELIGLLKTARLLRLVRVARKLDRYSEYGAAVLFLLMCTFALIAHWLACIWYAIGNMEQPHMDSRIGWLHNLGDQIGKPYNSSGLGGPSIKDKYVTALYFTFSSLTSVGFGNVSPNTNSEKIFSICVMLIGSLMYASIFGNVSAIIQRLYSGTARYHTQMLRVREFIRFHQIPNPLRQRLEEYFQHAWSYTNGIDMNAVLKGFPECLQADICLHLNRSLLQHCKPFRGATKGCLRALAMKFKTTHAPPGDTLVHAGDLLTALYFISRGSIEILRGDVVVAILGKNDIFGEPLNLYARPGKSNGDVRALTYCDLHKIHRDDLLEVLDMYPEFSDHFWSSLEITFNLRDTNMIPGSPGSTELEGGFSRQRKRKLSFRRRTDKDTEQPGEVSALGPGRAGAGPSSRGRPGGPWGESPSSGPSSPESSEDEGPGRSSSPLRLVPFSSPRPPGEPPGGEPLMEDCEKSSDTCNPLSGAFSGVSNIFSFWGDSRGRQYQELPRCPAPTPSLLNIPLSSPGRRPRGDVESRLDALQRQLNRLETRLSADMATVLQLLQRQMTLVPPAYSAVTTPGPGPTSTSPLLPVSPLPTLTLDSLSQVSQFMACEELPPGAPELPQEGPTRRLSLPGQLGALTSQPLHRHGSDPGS
smiles,measurement,value
CCc1cc(O)c(F)cc1-c1ccc2c(-c3nc4c([nH]3)CCN(C(=O)c3cnc(N5CCCCC5)cn3)C4)n[nH]c2c1,inhibition at 1 µM,< 1%
